Measurements as given in ChEMBL document CHEMBL1130127, “Synthesis, photophysical properties, in vivo photosensitizing efficacy, and human serum albumin binding properties of some novel bacteriochlorins” (J Med Chem, 1997).
Blank lines part the entries; values can stand above or below the compound they belong to. Activity calls are given as the source filed them. The calls are words filed in the database; no cut-off is given here.

What was measured:
Mus musculus [1] = assay: The compound was tested in vivo for photosensitizing efficacy in DBA/2 Mice transplanted with SMT/F tumors and the activity is expressed as % response at (21-25 days) 3 hours post injection at 1 mg/kg concentration; assay type: functional
In short: (§1)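 Female DBA/2 HA-DD mice, 5-7 weeks old. A 1 mm SMT-F tumor piece from a donor was trocar-implanted subcutaneously in the axilla. At about 5 mm tumor diameter, sensitizer in 1% Tween 80/water was given iv; dose was based on extinction coefficient. At 3 or 24 h after injection, restrained mice had the tumor lit with 135 J/cm2 laser light at the in vivo long-wavelength maximum. Tumor response was followed to day 30; six mice/group.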

Mus musculus [2] = assay: The compound was tested in vivo for photosensitizing efficacy in DBA/2 Mice transplanted with SMT/F tumors and the activity is expressed as % response at (21-25 days) 24 hours post injection at 5 mg/kg concentration; No response; assay type: functional, organism-based; set-up: dose 5 mg/kg; in short: as §1
Mus musculus [3] = assay: The compound was tested in vivo for photosensitizing efficacy in DBA/2 Mice transplanted with SMT/F tumors and the activity is expressed as % response at (11-15 days) 3 hours post injection at 1 mg/kg concentration; assay type: functional; in short: as §1
Mus musculus [4] = assay: The compound was tested in vivo for photosensitizing efficacy in DBA/2 Mice transplanted with SMT/F tumors and the activity is expressed as % response at (16-20 days) 3 hours post injection at 1 mg/kg concentration; assay type: functional; in short: as §1
Mus musculus [5] = assay: The compound was tested in vivo for photosensitizing efficacy in DBA/2 Mice transplanted with SMT/F tumors and the activity is expressed as % response at (26-30 days) 24 hours post injection at 5 mg/kg concentration; No response; assay type: functional, organism-based; set-up: dose 5 mg/kg
Albumin [6] = target: T1, Albumin (Homo sapiens, UniProt P02768); assay: Binding affinity against Human serum albumin(Site II).
In short: (§2)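 Fluorometric titration: HSA and sensitizer fixed at 1 × 10^-6 mol/L. Site probe varied 4 × 10^-7 to 2 × 10^-6 mol/L: DNSA for site I, read at 472 nm; DP for site II, read at 476 nm; excitation 340 nm. Incubated 4 °C, pH 7.0, 4 h, dark. Bound probe taken from standard curves of free probe (water) and HSA-bound probe (2.5 × 10^-5 mol/L HSA).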

Mus musculus [7] = assay: The compound was tested in vivo for photosensitizing efficacy in DBA/2 Mice transplanted with SMT/F tumors and the activity is expressed as % response at (21-25 days) 3 hours post injection at 2.5 mg/kg concentration; assay type: functional; in short: as §1
Mus musculus [8] = assay: The compound was tested in vivo for photosensitizing efficacy in DBA/2 Mice transplanted with SMT/F tumors and the activity is expressed as % response at (1-5 days) 24 hours post injection at 5.0 mg/kg concentration; No response; assay type: functional, organism-based; set-up: dose 5 mg/kg; in short: as §1
Mus musculus [9] = assay: The compound was tested in vivo for photosensitizing efficacy in DBA/2 Mice transplanted with SMT/F tumors and the activity is expressed as % response at (26-30 days) 3 hours post injection at 2.5 mg/kg concentration; assay type: functional
Mus musculus [10] = assay: The compound was tested in vivo for photosensitizing efficacy in DBA/2 Mice transplanted with SMT/F tumors and the activity is expressed as % response at (6-10 days) 3 hours post injection at 2.5 mg/kg concentration; assay type: functional
In short: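 SMT-F tumor piece (1 mm) from donor implanted subcutaneously by trocar into axilla of 5–7-week-old female DBA/2 HA-DD mice; treated at ~5 mm diameter. Sensitizer dissolved in 1% Tween 80/water, given iv; 3 h later restrained mouse's tumor illuminated with 135 J/cm2 laser light at in vivo long-wavelength absorption maximum. Tumor response scored over 30 days; six mice/group.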

Mus musculus [11] = assay: The compound was tested in vivo for photosensitizing efficacy in DBA/2 Mice transplanted with SMT/F tumors and the activity is expressed as % response at (16-20 days) 3 hours post injection at 2.5 mg/kg concentration; assay type: functional; in short: as §1
Mus musculus [12] = assay: The compound was tested in vivo for photosensitizing efficacy in DBA/2 Mice transplanted with SMT/F tumors and the activity is expressed as % response at (16-20 days) 24 hours post injection at 5 mg/kg concentration; No response; assay type: functional, organism-based; set-up: dose 5 mg/kg; in short: as §1
Mus musculus [13] = assay: The compound was tested in vivo for photosensitizing efficacy in DBA/2 Mice transplanted with SMT/F tumors and the activity is expressed as % response at (6-10 days) 3 hours post injection at 1 mg/kg concentration; assay type: functional
Mus musculus [14] = assay: The compound was tested in vivo for photosensitizing efficacy in DBA/2 Mice transplanted with SMT/F tumors and the activity is expressed as % response at (6-10 days) 24 hours post injection at 5 mg/kg concentration; No response; assay type: functional, organism-based; set-up: dose 5 mg/kg
Mus musculus [15] = assay: The compound was tested in vivo for photosensitizing efficacy in DBA/2 Mice transplanted with SMT/F tumors and the activity is expressed as % response at (1-5 days) 3 hours post injection at 2.5 mg/kg concentration; assay type: functional; in short: as §1
Mus musculus [16] = assay: The compound was tested in vivo for photosensitizing efficacy in DBA/2 Mice transplanted with SMT/F tumors and the activity is expressed as % response at (1-5 days) 3 hours post injection at 1 mg/kg concentration; assay type: functional; in short: as §1
Albumin [17] = target: T1, Albumin; assay: Binding affinity against Human serum albumin(Site I).; in short: as §2
Mus musculus [18] = assay: The compound was tested in vivo for photosensitizing efficacy in DBA/2 Mice transplanted with SMT/F tumors and the activity is expressed as % response at (11-15 days) 3 hours post injection at 2.5 mg/kg concentration; assay type: functional; in short: as §1
Mus musculus [19] = assay: The compound was tested in vivo for photosensitizing efficacy in DBA/2 Mice transplanted with SMT/F tumors and the activity is expressed as % response at (26-30 days) 3 hours post injection at 1 mg/kg concentration; assay type: functional
Mus musculus [20] = assay: The compound was tested in vivo for photosensitizing efficacy in DBA/2 Mice transplanted with SMT/F tumors and the activity is expressed as % response at (11-15 days) 24 hours post injection at 5 mg/kg concentration; No response; assay type: functional, organism-based; set-up: dose 5 mg/kg; in short: as §1
Mus musculus [21] = assay: The compound was tested in vivo for photosensitizing efficacy in DBA/2 Mice transplanted with SMT/F tumors and the activity is expressed as % response (11-15 days) 3 hours post injection at 5.0 mg/kg concentration; No response; assay type: functional, organism-based; set-up: dose 5 mg/kg; in short: as §1
Mus musculus [22] = assay: The compound was tested in vivo for photosensitizing efficacy in DBA/2 Mice transplanted with SMT/F tumors and the activity is expressed as % response (16-20 days) 3 hours post injection at 5.0 mg/kg concentration; No response; assay type: functional, organism-based; set-up: dose 5 mg/kg; in short: as §1
Mus musculus [23] = assay: The compound was tested in vivo for photosensitizing efficacy in DBA/2 Mice transplanted with SMT/F tumors and the activity is expressed as % response (21-25 days) 3 hours post injection at 5.0 mg/kg concentration; No response; assay type: functional, organism-based; set-up: dose 5 mg/kg; in short: as §1
Mus musculus [24] = assay: The compound was tested in vivo for photosensitizing efficacy in DBA/2 Mice at (1-5 days) 3 hours post injection at 5.0 mg/kg concentration; No response; assay type: functional, organism-based; set-up: dose 5 mg/kg; in short: as §1
Mus musculus [25] = assay: The compound was tested in vivo for photosensitizing efficacy in DBA/2 Mice transplanted with SMT/F tumors and the activity is expressed as % response (6-10 days) 3 hours post injection at 5.0 mg/kg concentration; No response; assay type: functional, organism-based; set-up: dose 5 mg/kg; in short: as §1
Mus musculus [26] = assay: The compound was tested in vivo for photosensitizing efficacy in DBA/2 Mice transplanted with SMT/F tumors and the activity is expressed as % response (26-30 days) 3 hours post injection at 5.0 mg/kg concentration; No response; assay type: functional, organism-based; set-up: dose 5 mg/kg; in short: as §1

T1 sequence (P02768 whole entry): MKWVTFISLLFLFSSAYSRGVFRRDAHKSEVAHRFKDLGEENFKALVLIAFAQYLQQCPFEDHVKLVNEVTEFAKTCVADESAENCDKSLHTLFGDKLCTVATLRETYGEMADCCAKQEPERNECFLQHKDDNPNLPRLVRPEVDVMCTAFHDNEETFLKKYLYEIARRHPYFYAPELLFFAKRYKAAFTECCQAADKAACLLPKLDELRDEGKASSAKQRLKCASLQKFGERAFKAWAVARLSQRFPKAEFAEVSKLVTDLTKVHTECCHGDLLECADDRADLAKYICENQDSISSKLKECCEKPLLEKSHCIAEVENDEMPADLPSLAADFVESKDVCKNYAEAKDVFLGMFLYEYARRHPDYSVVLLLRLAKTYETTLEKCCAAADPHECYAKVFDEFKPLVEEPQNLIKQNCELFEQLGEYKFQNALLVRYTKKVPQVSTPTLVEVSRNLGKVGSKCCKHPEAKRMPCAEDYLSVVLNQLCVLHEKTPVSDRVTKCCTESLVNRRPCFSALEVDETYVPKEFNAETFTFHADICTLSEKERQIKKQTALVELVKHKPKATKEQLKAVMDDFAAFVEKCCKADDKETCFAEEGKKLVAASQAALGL

Binding constant (Albumin [6]): 500000 l M-1
Binding constant (Albumin [17]): 500000 l M-1
SMILES: CCc1c(C)c2[nH]c1cc1[nH]c(cc3nc4c(c5nc(c2C=O)[C@@H](C)[C@@H]5CCC(=O)NC(CC(=O)OC(C)(C)C)C(=O)OC(C)(C)C)CCC4=C3C)C(=O)C1(C)CC (some centres not stated)
Response (Mus musculus [1]): 50%
Response (Mus musculus [2]): inactive
Response (Mus musculus [3]): 60%
Response (Mus musculus [4]): 60%
Response (Mus musculus [5]): inactive
Response (Mus musculus [7]): 60%
Response (Mus musculus [8]): inactive
Response (Mus musculus [9]): 60%
Response (Mus musculus [10]): 100%
Response (Mus musculus [11]): 60%
Response (Mus musculus [12]): inactive
Response (Mus musculus [13]): 80%
Response (Mus musculus [14]): inactive
Response (Mus musculus [15]): 100%
Response (Mus musculus [16]): 100%
Response (Mus musculus [18]): 60%
Response (Mus musculus [19]): 50%
Response (Mus musculus [20]): inactive

Binding constant (Albumin [17]): 500000 l M-1
SMILES: CCc1c(C)c2[nH]c1cc1[nH]c(cc3nc4c(c5nc(c2C=O)[C@@H](C)[C@@H]5CCC(=O)OC)CCC4=C3C)C(O)(CC)C1(C)O (some centres not stated)
Response (Mus musculus [21]): inactive
Response (Mus musculus [22]): inactive
Response (Mus musculus [23]): inactive
Response (Mus musculus [24]): inactive
Response (Mus musculus [25]): inactive
Response (Mus musculus [26]): inactive
